Measurements of several laboratories.
Each line is one published result; the experiments were not run side by side.
Target: Calcium/calmodulin-dependent protein kinase type II subunit gamma (CAMK2G, Homo sapiens, UniProt Q13555)

| SMILES | assay | conditions | remaining binding [%] |
| --- | --- | --- | --- |
| CC1CCCN1c1nccc(-c2cnn3ncccc23)n1 (centres unmarked) | binding | 1 µM | 100 |
| CCOC(=O)c1cc2cc(-c3cc(C(=O)NCc4ccc(C(=O)O)cc4)nn3C)ccc2[nH]1 | cell-free assay, competition with immobilised ligand | 0.1 µM | 100 |
| O=C(NCCCN1CCOCC1)c1ccc(Nc2ncc(Cl)c(-c3ccc(Cl)s3)n2)cc1 | binding, competition with immobilised ligand | 1 µM | 77 |
| O=C(NCC1CCOCC1)c1n[nH]cc1NC(=O)c1c(F)cccc1F | binding, competition with immobilised ligand | 1 µM | 88 |
| COc1cnc(Nc2cccc(S(N)(=O)=O)c2)nc1N1CCN(c2ccccc2)C(=O)C1 | binding, competition with immobilised ligand | 1 µM | 100 |
| c1cncc(-c2cccc(Nc3nccc(NC4CCCCC4)n3)c2)c1 | binding, competition with immobilised ligand | 10 µM | 80 |
| CCS(=O)(=O)c1cc2cc(C[C@](O)(CC(C)(C)c3ccc(F)cc3C(N)=O)C(F)(F)F)[nH]c2cn1 | cell-free assay, competition with immobilised ligand | 1 µM | 100 |
| O=C(NCCCN1CCOCC1)c1ccc(Nc2nccc(-c3cc4ccccc4s3)n2)cc1 | binding, competition with immobilised ligand | 1 µM | 90 |
| CS(=O)(=O)NCC[C@H](NC(=O)c1cncc2c1cnn2-c1ccc(F)cc1)c1ccnc(S(C)(=O)=O)c1 | cell-free assay, competition with immobilised ligand | 1 µM | 99 |
| Cc1cnn2ncc(-c3ccnc(N(C)C)n3)c2c1 | binding | 1 µM | 64 |
| Nc1ncc2c(n1)-c1c([nH]c3ccc(C#CC4CC4)cc13)CCCC2 | binding, competition with immobilised ligand | 1 µM | 100 |
| C[C@@H](c1ccc(-n2cnc3c(N)ncnc32)cc1)N1CCc2nn(C)c(Cc3ccccc3)c2C1=O | binding, competition with immobilised ligand | 0.1 µM | 94 |
| CN(CCCC(F)(F)F)c1nccc(-c2cnn3ncccc23)n1 | binding | 1 µM | 100 |
| COc1cc(-c2cn(C3CCc4ccccc4N(CC(F)(F)F)C3=O)nn2)ccc1-n1ccc(C)n1 (centres unmarked) | cell-free assay, competition with immobilised ligand | 1 µM | 100 |
| CN(c1nccc(-c2cnn3ncccc23)n1)C1CC1 | binding | 1 µM | 100 |
| O=C(c1ccc(Nc2ncc(Cl)c(-c3cc4ccccc4s3)n2)cc1)N1CCC(N2CCCC2)CC1 | binding, competition with immobilised ligand | 1 µM | 82 |
| O=C(N1CCS(=O)(=O)CC1)N1C[C@H](c2ccc(OC(F)(F)F)cc2)C[C@H](c2nc(C3CC3)no2)C1 | cell-free assay, competition with immobilised ligand | 1 µM | 100 |
| N[C@@H]1CCN(c2nccc(-c3cnn4ncccc34)n2)C1 | binding | 1 µM | 100 |
| CN(C)C(=O)Cn1cc(-c2nc([C@@](C)(c3ccc(-c4cnc(N)nc4)cc3)C3CC3)no2)cn1 | cell-free assay, competition with immobilised ligand | 1 µM | 100 |
| COc1ccnn2ncc(-c3ccnc(N(C)C)n3)c12 | binding | 1 µM | 100 |
